Test results: paper PMC6120582 (Science (New York, N.Y.), 2018)

Experiments:
eIF2B(αβγδε)2 [1] = target: eIF2B(αβγδε)2 (Homo sapiens, UniProt P49770+Q9UI10, Q9UI10:L179A); test: GEF assay, unloading of Bodipy-GDP from eIF2; assay type: biochemical; settings: assembled eIF2B(βγδε) and eIF2B(α2); activator
Procedure, shortened: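 Human eIF2B subunits were co-expressed in E. coli from three plasmids, and the βγδε (δL179A) and α2 subcomplexes were purified separately and combined. The substrate was non-phosphorylated human eIF2 from gcn2Δ S. cerevisiae, loaded with Bodipy-GDP. A 1000-fold excess of unlabeled GDP was added as a chase, and the fluorescence decrease was followed with and without test compound. kobs came from a single-exponential fit.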

eIF2 = eIF2 (Homo sapiens, UniProt P41091); test: GDP unloading assay, displacement of Bodipy-GDP; assay type: binding; settings: 1000-fold excess of unlabelled GDP; exchange catalysed by eIF2B
eIF2B(αβγδε)2 [2] = target: eIF2B(αβγδε)2 (Homo sapiens, UniProt P49770+Q9UI10, P49770:H188A); test: decamer stability, sucrose gradient velocity sedimentation; assay type: binding; settings: 500 nM ISRIB, 400 mM salt
Sequence of eIF2B(αβγδε)2 (Homo sapiens, UniProt P49770+Q9UI10, P49770:H188A) (P49770 whole entry H188A): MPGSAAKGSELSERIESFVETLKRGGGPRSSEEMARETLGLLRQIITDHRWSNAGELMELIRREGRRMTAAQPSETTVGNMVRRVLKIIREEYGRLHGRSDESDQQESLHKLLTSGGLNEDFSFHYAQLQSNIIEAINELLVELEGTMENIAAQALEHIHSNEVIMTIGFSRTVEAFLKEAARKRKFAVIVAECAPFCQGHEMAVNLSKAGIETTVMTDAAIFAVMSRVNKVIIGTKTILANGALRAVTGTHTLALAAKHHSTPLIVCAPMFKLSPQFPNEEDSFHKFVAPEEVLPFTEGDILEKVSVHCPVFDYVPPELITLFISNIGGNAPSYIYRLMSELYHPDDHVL
Sequence of eIF2B(αβγδε)2 (Homo sapiens, UniProt P49770+Q9UI10, P49770:H188A) (Q9UI10 whole entry): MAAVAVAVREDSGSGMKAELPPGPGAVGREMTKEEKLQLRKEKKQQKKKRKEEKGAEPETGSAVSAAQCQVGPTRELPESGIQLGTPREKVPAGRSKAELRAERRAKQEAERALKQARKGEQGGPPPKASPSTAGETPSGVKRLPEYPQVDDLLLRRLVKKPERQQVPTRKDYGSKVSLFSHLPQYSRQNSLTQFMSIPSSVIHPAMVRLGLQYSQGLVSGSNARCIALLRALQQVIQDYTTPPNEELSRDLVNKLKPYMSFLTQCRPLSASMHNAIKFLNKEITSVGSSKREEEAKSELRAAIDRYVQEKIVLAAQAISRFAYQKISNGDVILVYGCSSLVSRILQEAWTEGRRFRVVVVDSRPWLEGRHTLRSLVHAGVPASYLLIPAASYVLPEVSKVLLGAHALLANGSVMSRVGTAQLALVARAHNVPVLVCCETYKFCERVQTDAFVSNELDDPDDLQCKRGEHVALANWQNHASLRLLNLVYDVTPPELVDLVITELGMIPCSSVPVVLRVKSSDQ
Sequence of eIF2B(αβγδε)2 (Homo sapiens, UniProt P49770+Q9UI10, P49770:H188A) (Q14232 whole entry partner): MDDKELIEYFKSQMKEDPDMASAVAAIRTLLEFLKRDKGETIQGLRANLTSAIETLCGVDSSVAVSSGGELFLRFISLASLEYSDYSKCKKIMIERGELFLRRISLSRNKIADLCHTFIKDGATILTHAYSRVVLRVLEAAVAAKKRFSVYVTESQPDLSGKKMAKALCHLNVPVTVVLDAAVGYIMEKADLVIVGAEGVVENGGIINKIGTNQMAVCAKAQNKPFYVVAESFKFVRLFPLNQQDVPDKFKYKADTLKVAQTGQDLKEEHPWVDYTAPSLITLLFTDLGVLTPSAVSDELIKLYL
Sequence of eIF2B(αβγδε)2 (Homo sapiens, UniProt P49770+Q9UI10, P49770:H188A) (Q9NR50 whole entry partner): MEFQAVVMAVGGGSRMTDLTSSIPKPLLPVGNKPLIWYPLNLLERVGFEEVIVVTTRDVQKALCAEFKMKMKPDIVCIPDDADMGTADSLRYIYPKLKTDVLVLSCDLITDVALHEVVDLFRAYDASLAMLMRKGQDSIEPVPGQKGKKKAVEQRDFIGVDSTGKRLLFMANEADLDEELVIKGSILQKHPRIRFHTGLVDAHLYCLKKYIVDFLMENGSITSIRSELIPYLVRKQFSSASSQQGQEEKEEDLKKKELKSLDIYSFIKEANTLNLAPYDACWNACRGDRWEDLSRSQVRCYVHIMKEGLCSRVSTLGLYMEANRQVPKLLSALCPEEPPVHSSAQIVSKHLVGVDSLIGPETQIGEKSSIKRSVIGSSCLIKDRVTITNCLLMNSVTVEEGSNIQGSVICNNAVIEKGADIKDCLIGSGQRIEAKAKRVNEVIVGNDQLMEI
Sequence of eIF2B(αβγδε)2 (Homo sapiens, UniProt P49770+Q9UI10, P49770:H188A) (Q13144 2-721 partner): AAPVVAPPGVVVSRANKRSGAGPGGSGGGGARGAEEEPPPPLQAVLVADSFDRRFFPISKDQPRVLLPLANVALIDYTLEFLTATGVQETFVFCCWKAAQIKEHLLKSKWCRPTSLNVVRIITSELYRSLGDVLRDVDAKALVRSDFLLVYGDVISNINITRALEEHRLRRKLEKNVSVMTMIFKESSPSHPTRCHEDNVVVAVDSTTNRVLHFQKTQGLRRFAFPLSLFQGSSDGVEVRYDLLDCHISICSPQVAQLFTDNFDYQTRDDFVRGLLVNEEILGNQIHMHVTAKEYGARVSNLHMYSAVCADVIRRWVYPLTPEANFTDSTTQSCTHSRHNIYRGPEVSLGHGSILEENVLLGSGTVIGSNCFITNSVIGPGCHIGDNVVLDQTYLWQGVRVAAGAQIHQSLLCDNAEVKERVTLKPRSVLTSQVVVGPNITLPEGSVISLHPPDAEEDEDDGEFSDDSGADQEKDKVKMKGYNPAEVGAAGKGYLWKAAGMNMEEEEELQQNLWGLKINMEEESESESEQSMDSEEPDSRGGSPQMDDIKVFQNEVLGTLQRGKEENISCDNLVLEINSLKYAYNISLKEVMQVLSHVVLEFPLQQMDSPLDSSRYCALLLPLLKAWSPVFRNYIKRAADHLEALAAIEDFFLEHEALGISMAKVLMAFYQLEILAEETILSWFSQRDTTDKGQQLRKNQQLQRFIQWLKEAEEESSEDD

Sequence of eIF2B(αβγδε)2 (Homo sapiens, UniProt P49770+Q9UI10, Q9UI10:L179A) (P49770 whole entry): as the sequence (P49770 whole entry H188A) above, with A188H counted along it
Sequence of eIF2B(αβγδε)2 (Homo sapiens, UniProt P49770+Q9UI10, Q9UI10:L179A) (Q9UI10 whole entry L179A): as the sequence (Q9UI10 whole entry) above, with L179A counted along it
Sequence of eIF2B(αβγδε)2 (Homo sapiens, UniProt P49770+Q9UI10, Q9UI10:L179A) (Q14232 whole entry partner): as the sequence (Q14232 whole entry partner) above
Sequence of eIF2B(αβγδε)2 (Homo sapiens, UniProt P49770+Q9UI10, Q9UI10:L179A) (Q9NR50 whole entry partner): as the sequence (Q9NR50 whole entry partner) above
Sequence of eIF2B(αβγδε)2 (Homo sapiens, UniProt P49770+Q9UI10, Q9UI10:L179A) (Q13144 2-721 partner): as the sequence (Q13144 2-721 partner) above
Sequence of eIF2 (P41091 2-472): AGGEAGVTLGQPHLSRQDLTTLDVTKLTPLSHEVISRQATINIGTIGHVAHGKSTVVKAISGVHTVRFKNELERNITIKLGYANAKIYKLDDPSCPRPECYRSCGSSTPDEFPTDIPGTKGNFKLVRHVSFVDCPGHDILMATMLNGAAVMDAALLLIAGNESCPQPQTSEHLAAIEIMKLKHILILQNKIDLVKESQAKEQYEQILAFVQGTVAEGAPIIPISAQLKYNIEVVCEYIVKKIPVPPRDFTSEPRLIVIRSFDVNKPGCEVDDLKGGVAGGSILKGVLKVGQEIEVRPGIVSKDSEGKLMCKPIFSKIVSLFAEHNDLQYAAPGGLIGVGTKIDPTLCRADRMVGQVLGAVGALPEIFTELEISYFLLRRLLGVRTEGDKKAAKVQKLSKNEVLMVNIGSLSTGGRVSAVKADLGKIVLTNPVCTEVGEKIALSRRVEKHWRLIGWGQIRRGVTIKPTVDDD
Sequence of eIF2 (P05198 whole entry partner): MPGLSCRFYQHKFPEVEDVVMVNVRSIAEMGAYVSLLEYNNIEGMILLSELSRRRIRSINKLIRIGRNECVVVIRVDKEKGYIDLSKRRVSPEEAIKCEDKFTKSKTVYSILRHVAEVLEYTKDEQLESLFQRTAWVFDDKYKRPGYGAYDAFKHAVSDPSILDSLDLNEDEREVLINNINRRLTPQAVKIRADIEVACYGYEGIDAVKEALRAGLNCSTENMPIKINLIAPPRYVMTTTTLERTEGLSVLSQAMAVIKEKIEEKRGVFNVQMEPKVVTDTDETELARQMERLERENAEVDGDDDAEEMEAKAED
Sequence of eIF2 (P20042 2-333 partner): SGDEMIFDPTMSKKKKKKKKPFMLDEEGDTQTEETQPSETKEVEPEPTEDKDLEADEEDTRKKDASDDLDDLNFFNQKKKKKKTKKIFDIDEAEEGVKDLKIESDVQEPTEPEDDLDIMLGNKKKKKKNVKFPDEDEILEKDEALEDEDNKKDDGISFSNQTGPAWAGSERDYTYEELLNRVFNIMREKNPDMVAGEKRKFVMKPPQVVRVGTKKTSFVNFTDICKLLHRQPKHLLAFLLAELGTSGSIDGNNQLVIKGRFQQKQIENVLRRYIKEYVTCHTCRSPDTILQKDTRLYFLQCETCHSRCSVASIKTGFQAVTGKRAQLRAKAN

C[C@@H](Oc1ccc(Cl)cc1)C(=O)N[C@H]1CC[C@H](NC(=O)[C@@H](C)Oc2ccc(Cl)cc2)CC1 [ISRIB-A19(R,R)]
fold activation of GEF activity (kobs) (eIF2B(αβγδε)2 [1]): ~ 3 fold

Nc1nc2c(ncn2[C@@H]2O[C@H](COP(=O)(O)OP(=O)(O)O)[C@@H](O)[C@H]2O)c(=O)[nH]1 [GDP]
GDP unloading assay, displacement of Bodipy-GDP (eIF2): we added fluorescent Bodipy-GDP to GDP-bound eIF2

O=C(COc1ccc(Cl)cc1)N[C@H]1CC[C@H](NC(=O)COc2ccc(Cl)cc2)CC1 [ISRIB]
decamer stabilization (inactive: none seen) (eIF2B(αβγδε)2 [2]): ISRIB did not stabilize eIF2B(βH188A) decamers
